Measurements pooled from the literature.
Protocols differ between the studies behind these lines.
Sample: Caco-2

SMILES | concentration | time | pH | Papp A→B
COc1cc(F)ccc1-c1ncnc(Nc2cccc(C[S@](C)(=N)=O)c2)n1 | 2 µM | 2 h | pH 7.2 | 35 nm/s
C[C@H]1O[C@@H](O[C@H]2[C@@H](O)C[C@H](O[C@H]3[C@@H](O)C[C@H](O[C@H]4CC[C@@]5(C)[C@H](CC[C@@H]6[C@@H]5C[C@@H](O)[C@]5(C)[C@@H](C7=CC(=O)OC7)CC[C@]65O)C4)O[C@@H]3C)O[C@@H]2C)C[C@H](O)[C@@H]1O |  |  |  | 0.218 nm/s
COc1cccc2c(-c3ccccc3)cc(-c3ccc(-c4ccc(C(=O)O)cc4)[nH]3)nc12 |  |  |  | 24.2 nm/s
Nc1cc(N2CCCCC2)nc(N)[n+]1[O-] | 10 µM | 2 h | pH 7.4 | 41.8 nm/s
CNC(=C[N+](=O)[O-])NCCSCc1ccc(CN(C)C)o1 |  |  |  | 4 nm/s
O=C(O)CCc1ccc(Oc2ccc(-c3noc(-c4ccc(O)cc4)n3)cc2)cc1 |  | 2 h | pH 7.4 | 180 nm/s
CCn1c(=O)c2c(nc(S)n2C)n(C)c1=O | 10 µM | 2 h |  | 27 nm/s
C[C@H]1O[C@@H](O[C@H]2[C@@H](O)C[C@H](O[C@H]3[C@@H](O)C[C@H](O[C@H]4CC[C@@]5(C)[C@H](CC[C@@H]6[C@@H]5C[C@@H](O)[C@]5(C)[C@@H](C7=CC(=O)OC7)CC[C@]65O)C4)O[C@@H]3C)O[C@@H]2C)C[C@H](O)[C@@H]1O | 10 µM | 2 h | pH 7.4 | 1.1 nm/s
CC#Cc1cncc(-c2ccc3c(c2)[C@@]2(N=C(C)C(N)=N2)[C@]2(CC[C@H](OC)CC2)C3)c1 |  |  |  | 348 nm/s
C[C@H]1O[C@@H](O[C@H]2[C@@H](O)C[C@H](O[C@H]3[C@@H](O)C[C@H](O[C@H]4CC[C@@]5(C)[C@H](CC[C@@H]6[C@@H]5C[C@@H](O)[C@]5(C)[C@@H](C7=CC(=O)OC7)CC[C@]65O)C4)O[C@@H]3C)O[C@@H]2C)C[C@H](O)[C@@H]1O | 5 µM | 1 h |  | 13 nm/s
COCCc1ccc(OCC(O)CNC(C)C)cc1 (stereo not shown) |  |  | pH 6.5 | 133 nm/s
Cc1ncsc1-c1ccc(CNC(=O)[C@@H]2C[C@@H](O)CN2C(=O)[C@@H](NC(=O)C2(F)CC2)C(C)(C)C)c(OCCOCCOCCN2CCN(c3cc(-c4ccccc4O)nnc3N)CC2)c1 |  | 2 h | pH 7.2 | 1.1 nm/s
CC(C)(C)NCC(O)COc1cccc2c1CC(O)C(O)C2 (stereo not shown) |  |  |  | 0.514 nm/s
C=CC(=O)Nc1cc(Nc2nccc(-c3cn(C)c4ccccc34)n2)c(OC)cc1N(C)CCN(C)C |  |  | pH 6.5 | 125 nm/s
CC(C)NCC(O)COc1cccc2ccccc12 (stereo not shown) | 5 µM | 1 h |  | 193 nm/s
Cn1c(S)nc2c1c(=O)n(Cc1ccccc1)c(=O)n2C | 10 µM | 2 h |  | 100 nm/s
